Bioassay records from PubChem BioAssay.
TRPC4 potent – positive allosteric modulators of TRPC4, primary screen, cell-based, mouse TRPC4beta, HEK293 mu-opioid, Fluo-4 calcium; Short transient receptor potential channel 4 (Mus musculus), Q9QUQ5; B-score at 10 µM; hit rate 0.42% among 310,000; DAMGO EC20, Fluo-4 Ca2+ flux; active compounds read high;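 active means B-score of calcium response area above 5 SD of library B-scores, with initial fluorescence ratio within 5 SD of library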;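 further: B-score of integrated fluorescence ratio over time as area under calcium response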
Target sequence (Q9QUQ5 whole entry, looked up): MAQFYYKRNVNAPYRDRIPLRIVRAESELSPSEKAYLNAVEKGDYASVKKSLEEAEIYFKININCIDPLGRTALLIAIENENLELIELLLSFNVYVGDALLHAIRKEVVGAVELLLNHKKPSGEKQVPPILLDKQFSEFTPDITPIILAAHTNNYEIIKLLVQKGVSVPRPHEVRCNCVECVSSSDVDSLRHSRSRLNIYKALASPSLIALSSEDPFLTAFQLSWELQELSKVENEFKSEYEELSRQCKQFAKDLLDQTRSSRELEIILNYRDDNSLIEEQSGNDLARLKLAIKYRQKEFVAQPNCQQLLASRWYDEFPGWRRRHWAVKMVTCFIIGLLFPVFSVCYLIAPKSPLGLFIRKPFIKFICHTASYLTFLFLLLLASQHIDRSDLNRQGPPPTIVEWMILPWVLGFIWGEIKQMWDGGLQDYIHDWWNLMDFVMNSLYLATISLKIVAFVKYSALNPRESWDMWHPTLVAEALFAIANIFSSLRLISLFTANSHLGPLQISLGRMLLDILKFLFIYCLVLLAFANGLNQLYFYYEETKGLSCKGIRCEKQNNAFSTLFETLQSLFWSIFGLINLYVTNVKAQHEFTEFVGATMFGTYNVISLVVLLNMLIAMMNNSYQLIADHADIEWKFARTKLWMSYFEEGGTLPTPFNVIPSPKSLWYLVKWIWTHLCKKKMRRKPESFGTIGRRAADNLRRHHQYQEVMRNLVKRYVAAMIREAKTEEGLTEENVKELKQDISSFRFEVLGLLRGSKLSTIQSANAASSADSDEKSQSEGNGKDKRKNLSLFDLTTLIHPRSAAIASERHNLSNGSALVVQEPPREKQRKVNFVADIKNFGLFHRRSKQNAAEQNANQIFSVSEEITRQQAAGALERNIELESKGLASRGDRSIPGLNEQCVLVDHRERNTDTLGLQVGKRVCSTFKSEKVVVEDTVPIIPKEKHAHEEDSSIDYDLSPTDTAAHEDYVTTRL
TRPC6 act – mouse TRPC6 channel activators, primary screen, cell-based, HEK293, membrane potential dye. HEK293-TRPC6 membrane potential dye fluorescence; active compounds read high. B-score at 10 µM. hit rate 0.13% among 310,000. AID 2550, 2010;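 active means B-score of the integrated fluorescence ratio above library mean plus 3 SD, and starting fluorescence ratio within library mean plus 5 SD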;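 further: higher score means more depolarization so channel activation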
TRPC4 block – inhibitors of mouse TRPC4 channel, primary screen, Fluo4 calcium, HEK293 TRPC4beta/mu-opioid cells. Short transient receptor potential channel 4 (Mus musculus), Q9QUQ5. DAMGO-evoked Fluo4 calcium flux; active compounds read low. B-score at 10 µM. hit rate 0.39% among 300,000;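 active means B-score over 3 SD under the library average, no early fluorescence shift, positive overall ratio signal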
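Assay system: Stable TRPC4beta/mu-opioid receptor HEK293 cells | Reagent: DAMGO in two steps, submaximal then maximal | Compound dosing: Single concentration per test compound | Signal: Fluo4 Ca2+ flux fluorescence | Evaluation: Per-well B score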
TRPC4 act – activators of mouse TRPC4 channel, primary screen, Fluo4 calcium, HEK293 TRPC4beta/mu-opioid cells. Short transient receptor potential channel 4 (Mus musculus), Q9QUQ5. hit rate 0.49% among 310,000. B-score at 10 µM. Fluo4 calcium fluorescence; active compounds read high;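 active means B-score above 5 SD of library B-scores, and initial fluorescence ratio not above library mean plus 5 SD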;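 further: positive B-score marks a calcium rise read as TRPC4 activation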
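Assay system: HEK293 stable line with TRPC4beta plus mu-opioid receptor; schedule: 45 min room-temperature Fluo4 loading, 110 s read; technique: kinetic Fluo4 calcium fluorescence; evaluation: integrated baseline-normalised fluorescence ratio, converted to per-well B score; controls: buffer (low) and maximal DAMGO (high)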
TRPC6 inhibitor – mouse TRPC6 channel inhibitors, primary screen, cell-based, HEK293, membrane potential dye | hit rate 1.1% among 310,000 | AID 2553, 2010 | B-score at 10 µM | ACh-evoked depolarization; active compounds read low | Short transient receptor potential channel 6 (Mus musculus), Q61143;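 active means B-score under library mean minus 3 SD, initial fluorescence not abnormally high, positive integrated signal ratio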;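 further: B-score derived from integrated fluorescence ratio over the kinetic read; more negative B-score means stronger inhibition of depolarization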
FID counter – compounds displacing fluorescent DNA intercalator, primary screen, artefact control for HCV NS3 helicase inhibitor project, biochemical, FID fluorescence; AID 1845, 2009; hit rate 0.17% among 290,000; inhibition, % at 7.9 µM; DNA fluorescent intercalator displacement; in the data active means inhibition above about 37%;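 further: 0% = vehicle and 100% = reference compound; higher means more ethidium bromide displaced from hairpin DNA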
The depositor's hits bear a star. Hits are enriched below; roughly 2.3% of the tested compounds scored in any of these assays.

Results for OC1(c2cccs2)CN(c2ccc(Cl)cc2)C2=[N+]1CCCC2 (configuration not stated) ?
TRPC4 potent: inactive; TRPC6 act: inactive; TRPC4 block: -6*; TRPC4 act: inactive; TRPC6 inhibitor: inactive; FID counter: 5

How did OC(CNCCc1ccccc1)COc1ccc(OCC(O)CNCCc2ccccc2)cc1 (configuration not stated) do in these assays?
TRPC4 potent: 22*; TRPC6 act: inactive; TRPC4 block: inactive; TRPC4 act: inactive; TRPC6 inhibitor: inactive; FID counter: 30

What do the screens show for `CNC[C@H](Cc1ccccc1)NC[C@@H](Cc1cccc2ccccc12)NCCc1ccc(C)cc1`?
TRPC4 potent: inactive; TRPC6 act: inactive; TRPC4 block: inactive; TRPC4 act: 173*; TRPC6 inhibitor: inactive; FID counter: 37*

What do the screens show for `Cc1ncsc1CCOC(=O)C12CC3CC(CC(C3)C1)C2`?
TRPC4 potent: inactive; TRPC6 act: inactive; TRPC4 block: -7*; TRPC4 act: inactive; TRPC6 inhibitor: inactive; FID counter: -17

How did O=S1(=O)CCOC[C@H](c2ccccc2)N1Cc1ccccc1F do in these assays?
TRPC4 potent: inactive; TRPC6 act: inactive; TRPC4 block: inactive; TRPC4 act: inactive; TRPC6 inhibitor: inactive; FID counter: -21

Results for O=C(COC(=O)c1c(F)cccc1Cl)NC1CCCC1 ?
TRPC4 potent: inactive; TRPC6 act: inactive; TRPC4 block: inactive; TRPC4 act: inactive; TRPC6 inhibitor: inactive; FID counter: -15

How did CN(CCCC(=O)NCc1ccc2c(c1)OCO2)S(=O)(=O)c1ccc([N+](=O)[O-])cc1 do in these assays?
TRPC4 potent: inactive; TRPC6 act: inactive; TRPC4 block: inactive; TRPC4 act: inactive; TRPC6 inhibitor: inactive; FID counter: -13

Results for O=C1N=C(N2C=CC(=C3C=CNC=C3)C=C2)/C(=C/N=NC(=O)c2ccccc2O)S1 ?
TRPC4 potent: inactive; TRPC6 act: inactive; TRPC4 block: inactive; TRPC4 act: inactive; TRPC6 inhibitor: inactive; FID counter: -10

Results for CN1CCN(c2ccc(Cl)cc2NC(=O)/C=C/c2cccc(F)c2)CC1 ?
TRPC4 potent: 31*; TRPC6 act: inactive; TRPC4 block: inactive; TRPC4 act: inactive; TRPC6 inhibitor: inactive; FID counter: 22

What do the screens show for `CCSc1nsc(NC(=O)Nc2ccccc2F)n1`?
TRPC4 potent: inactive; TRPC6 act: inactive; TRPC4 block: inactive; TRPC4 act: inactive; TRPC6 inhibitor: inactive; FID counter: -6

Results for COc1ccc(C(CNC(=O)c2cccc(NS(=O)(=O)c3ccc(Br)cc3)c2)N(C)C)cc1 (configuration not stated) ?
TRPC4 potent: inactive; TRPC6 act: inactive; TRPC4 block: inactive; TRPC4 act: 154*; TRPC6 inhibitor: inactive

What do the screens show for `Cc1cccc(N2CCN(Cc3ccoc3)CC2)c1C`?
TRPC4 potent: inactive; TRPC6 act: inactive; TRPC4 block: -5*; TRPC4 act: inactive; TRPC6 inhibitor: inactive; FID counter: 1

What do the screens show for `Oc1cccc(CCC2CCCCN2Cc2cn[nH]c2-c2ccc3c(c2)OCO3)c1` (configuration not stated)?
TRPC4 potent: inactive; TRPC6 act: inactive; TRPC4 block: inactive; TRPC4 act: 43*; TRPC6 inhibitor: inactive; FID counter: 18

How did Cc1ccc(C)c(-n2cc(CNCCc3cnccn3)c(-c3ccccc3)n2)c1 do in these assays?
TRPC4 potent: inactive; TRPC6 act: inactive; TRPC4 block: inactive; TRPC4 act: 108*; TRPC6 inhibitor: inactive; FID counter: 17
